According to ChEMBL document CHEMBL5126577, “Discovery of honokiol thioethers containing 1,3,4-oxadiazole moieties as potential α-glucosidase and SARS-CoV-2 entry inhibitors” (Bioorg Med Chem, 2022):

Key:
[1] = Inhibition of alpha-glucosidase (unknown origin) using PNPG as substrate at 5 to 45 uM preincubated for 15 mins followed by substrate addition and measured after 10 mins by microplate reader analysis; settings: Homo sapiens; dose 5-45 µM, time 25.0 min
Method in brief: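 Compounds in DMSO/PBS dilution series were incubated with α-glucosidase (1.0 U/mL in PBS) for 15 min at 37 °C. 1 mM PNPG was added and incubated 10 min, then OD was read at 405 nm. Inhibition % was corrected with PBS-only and enzyme-free blanks. IC50 was calculated, with experiments run in triplicate.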

[2] = Cytotoxicity against human HEK-293T cells overexpressing ACE2 assessed as maximal non-toxic dose incubated for 4 hrs; format: toxicity, cell-based
[3] = molecular target: Angiotensin-converting enzyme 2 (Homo sapiens, UniProt Q9BYF1); experiment: Binding affinity to human ACE2 assessed as equilibrium dissociation constant by biolayer interferometry assay
Method in brief: (§1)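 BLI on Ni-NTA biosensors loaded with His-tagged recombinant SARS-CoV-2 spike RBD or human ACE2. Compounds (10 mM DMSO stock) were diluted serially in PBS. Each cycle: PBS equilibration 10 min, baseline 120 s, association 120 s, dissociation in PBS 120 s, all at 30 °C. Curves were double-referenced to blank sensors and PBS, and KD came from a 1:1 binding fit.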

L02 = experiment: Cytotoxicity against human L02 cells assessed as reduction on cell viability at 3.125 to 100 uM by MTT assay; format: toxicity, cell-based; settings: l02, 100 µM, dose 3.125-100 µM
Spike glycoprotein = Spike glycoprotein (Severe acute respiratory syndrome coronavirus 2, UniProt P0DTC2); experiment: Binding affinity to SARS-CoV-2 spike protein receptor-binding domain assessed as equilibrium dissociation constant by biolayer interferometry assay; method in brief: as §1
[4] = Cytotoxicity against human L02 cells assessed as cell survival rate at 100 uM by MTT assay; format: toxicity, cell-based; settings: read-out: Survival

Angiotensin-converting enzyme 2, sequence (Q9BYF1 whole entry): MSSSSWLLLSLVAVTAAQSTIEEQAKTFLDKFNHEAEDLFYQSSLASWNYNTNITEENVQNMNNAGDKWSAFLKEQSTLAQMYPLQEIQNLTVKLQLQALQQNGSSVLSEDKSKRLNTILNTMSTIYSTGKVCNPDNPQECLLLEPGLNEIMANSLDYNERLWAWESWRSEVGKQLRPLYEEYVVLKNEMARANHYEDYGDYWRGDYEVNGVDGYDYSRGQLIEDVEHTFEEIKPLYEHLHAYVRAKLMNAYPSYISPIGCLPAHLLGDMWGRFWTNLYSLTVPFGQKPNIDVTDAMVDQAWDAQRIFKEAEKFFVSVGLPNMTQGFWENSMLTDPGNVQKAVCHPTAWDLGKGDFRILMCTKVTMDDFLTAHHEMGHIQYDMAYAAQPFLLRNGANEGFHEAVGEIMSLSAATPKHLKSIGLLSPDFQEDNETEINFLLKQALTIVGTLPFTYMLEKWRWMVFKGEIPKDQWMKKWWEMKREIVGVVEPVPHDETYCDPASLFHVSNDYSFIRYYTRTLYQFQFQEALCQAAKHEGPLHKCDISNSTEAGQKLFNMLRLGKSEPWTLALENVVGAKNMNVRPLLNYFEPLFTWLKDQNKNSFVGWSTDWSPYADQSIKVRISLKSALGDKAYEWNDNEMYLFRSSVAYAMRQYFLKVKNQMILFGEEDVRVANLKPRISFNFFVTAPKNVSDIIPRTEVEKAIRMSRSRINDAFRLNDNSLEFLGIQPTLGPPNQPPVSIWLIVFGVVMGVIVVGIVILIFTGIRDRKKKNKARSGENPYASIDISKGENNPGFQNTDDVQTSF

SMILES	inhibition [1]	MNTC at 4 h [2]	other results
C=CCc1cc(CSc2nnc(-c3ccc([N+](=O)[O-])cc3)o2)c(O)c(-c2ccc(O)c(CC=C)c2)c1	79.5%	–	–
C=CCc1cc(-c2cc(CC=C)c3oc(SCc4nnc(-c5cccc(Br)c5)o4)nc3c2)c2oc(SCc3nnc(-c4cccc(Br)c4)o3)nc2c1	12.4%	> 100 µM	–
C=CCc1cc(CSc2nnc(-c3cccc(F)c3)o2)c(O)c(-c2ccc(O)c(CC=C)c2)c1	53.5%	–	–
C=CCc1cc(CSc2nnc(-c3ccccc3Cl)o2)c(O)c(-c2ccc(O)c(CC=C)c2)c1	64.5%	> 100 µM	–
C=CCc1cc(CSc2nnc(-c3cccnc3)o2)c(O)c(-c2ccc(O)c(CC=C)c2)c1	33.2%	> 100 µM	Kd [3]: 16 µM; Activity (L02): Non-Toxic; Kd (Spike glycoprotein): 7.29 µM; viability at 100 µM [4]: 80%
C=CCc1cc(-c2cc(CC=C)c3oc(SCc4nnc(-c5ccc(Br)cc5)o4)nc3c2)c2oc(SCc3nnc(-c4ccc(Br)cc4)o3)nc2c1	22.4%	> 100 µM	–
C=CCc1cc(CSc2nnc(-c3ccccc3F)o2)c(O)c(-c2ccc(O)c(CC=C)c2)c1	–	> 100 µM	–
C=CCc1ccc(O)c(-c2ccc(O)c(CC=C)c2)c1 [HONOKIOL]	17.1%	50 µM	Kd (Spike glycoprotein): 25 µM
C=CCc1cc(CSc2nnc(-c3cccc(C)c3)o2)c(O)c(-c2ccc(O)c(CC=C)c2)c1	78.2%	–	–
C=CCc1cc(-c2cc(CC=C)c3oc(SCc4nnc(-c5ccccc5)o4)nc3c2)c2oc(SCc3nnc(-c4ccccc4)o3)nc2c1	6.3%	> 100 µM	–
C=CCc1cc(CSc2nnc(-c3ccccc3C)o2)c(O)c(-c2ccc(O)c(CC=C)c2)c1	64.5%	> 100 µM	–
C=CCc1cc(-c2cc(CC=C)c3oc(SCc4nnc(-c5ccccc5Br)o4)nc3c2)c2oc(SCc3nnc(-c4ccccc4Br)o3)nc2c1	91.5%	> 100 µM	–
C=CCc1cc(-c2cc(CC=C)c3oc(SCc4nnc(-c5ccc(OC)cc5)o4)nc3c2)c2oc(SCc3nnc(-c4ccc(OC)cc4)o3)nc2c1	9.9%	> 100 µM	–
C=CCc1cc(-c2cc(CC=C)c3oc(SCc4nnc(-c5cccc(F)c5)o4)nc3c2)c2oc(SCc3nnc(-c4cccc(F)c4)o3)nc2c1	14.6%	> 100 µM	–
C=CCc1cc(-c2cc(CC=C)c3oc(SCc4nnc(-c5cccc(Cl)c5)o4)nc3c2)c2oc(SCc3nnc(-c4cccc(Cl)c4)o3)nc2c1	10.4%	> 100 µM	–
C=CCc1cc(-c2cc(CC=C)c3oc(SCc4nnc(-c5cccc(OC)c5)o4)nc3c2)c2oc(SCc3nnc(-c4cccc(OC)c4)o3)nc2c1	95.5%	> 100 µM	–
C=CCc1cc(-c2cc(CC=C)c3oc(SCc4nnc(-c5cccc(C)c5)o4)nc3c2)c2oc(SCc3nnc(-c4cccc(C)c4)o3)nc2c1	95.2%	> 100 µM	Activity (L02): Non-Toxic; viability at 100 µM [4]: 80%
C=CCc1cc(-c2cc(CC=C)c3oc(SCc4nnc(-c5ccccc5C)o4)nc3c2)c2oc(SCc3nnc(-c4ccccc4C)o3)nc2c1	–	> 100 µM	–
C=CCc1cc(-c2cc(CC=C)c3oc(SCc4nnc(-c5ccccc5Cl)o4)nc3c2)c2oc(SCc3nnc(-c4ccccc4Cl)o3)nc2c1	19.4%	> 100 µM	–
C=CCc1cc(-c2cc(CC=C)c3oc(SCc4nnc(-c5ccccc5OC)o4)nc3c2)c2oc(SCc3nnc(-c4ccccc4OC)o3)nc2c1	25.2%	> 100 µM	–
C=CCc1cc(CSc2nnc(-c3cccc(OC)c3)o2)c(O)c(-c2ccc(O)c(CC=C)c2)c1	81.8%	–	–
C=CCc1cc(CSc2nnc(-c3ccc(Cl)cc3)o2)c(O)c(-c2ccc(O)c(CC=C)c2)c1	7.1%	–	–
C=CCc1cc(CSc2nnc(-c3ccc(C)cc3)o2)c(O)c(-c2ccc(O)c(CC=C)c2)c1	6.7%	–	–
C=CCc1cc(CSc2nnc(-c3ccccc3)o2)c(O)c(-c2ccc(O)c(CC=C)c2)c1	69.8%	> 100 µM	Kd [3]: 14 µM; Activity (L02): Non-Toxic; Kd (Spike glycoprotein): 6.94 µM; viability at 100 µM [4]: 80%
C=CCc1cc(-c2cc(CC=C)c3oc(SCc4nnc(-c5ccc(C)cc5)o4)nc3c2)c2oc(SCc3nnc(-c4ccc(C)cc4)o3)nc2c1	13.5%	> 100 µM	–
C=CCc1cc(CSc2nnc(-c3ccc(Br)cc3)o2)c(O)c(-c2ccc(O)c(CC=C)c2)c1	3.7%	–	–
C=CCc1cc(-c2cc(CC=C)c3oc(SCc4nnc(-c5ccccc5F)o4)nc3c2)c2oc(SCc3nnc(-c4ccccc4F)o3)nc2c1	33.9%	> 100 µM	–
C=CCc1cc(-c2cc(CC=C)c3oc(SCc4nnc(-c5ccc(Cl)cc5)o4)nc3c2)c2oc(SCc3nnc(-c4ccc(Cl)cc4)o3)nc2c1	57.9%	> 100 µM	–
C=CCc1cc(-c2cc(CC=C)c3oc(SCc4nnc(-c5ccc(F)cc5)o4)nc3c2)c2oc(SCc3nnc(-c4ccc(F)cc4)o3)nc2c1	8.4%	> 100 µM	–
